SMILES strings stand for the structures. Substitutions are numbered along the chain they refer to.

Two molecules from the M2OR odorant receptor database can be followed below.

Holding throughout (conditions): stereoisomer not certain
In one experiment the target is T1, OR1F12P (Homo sapiens) (UniProt Q8NHA8).
T1 sequence (whole entry): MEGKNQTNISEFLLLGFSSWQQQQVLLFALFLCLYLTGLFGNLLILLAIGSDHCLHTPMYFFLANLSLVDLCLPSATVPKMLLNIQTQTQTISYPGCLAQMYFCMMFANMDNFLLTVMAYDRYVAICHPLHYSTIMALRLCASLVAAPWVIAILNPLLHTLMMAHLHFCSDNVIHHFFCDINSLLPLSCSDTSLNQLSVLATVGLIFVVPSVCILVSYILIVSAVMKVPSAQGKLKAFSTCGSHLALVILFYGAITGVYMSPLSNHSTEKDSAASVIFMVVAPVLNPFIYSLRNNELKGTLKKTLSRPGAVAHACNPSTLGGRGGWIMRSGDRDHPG
In outline:
(§1)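 Assay methods differ from source to source, frequently being transient luciferase assays in mammalian cell lines. For each receptor–molecule pair, the label responsive (active) applies when the original authors judged the measured signal statistically different from baseline, and non-responsive (inactive) applies otherwise.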

The next experiment relates to T2, OR1F1.
T2 sequence (whole entry): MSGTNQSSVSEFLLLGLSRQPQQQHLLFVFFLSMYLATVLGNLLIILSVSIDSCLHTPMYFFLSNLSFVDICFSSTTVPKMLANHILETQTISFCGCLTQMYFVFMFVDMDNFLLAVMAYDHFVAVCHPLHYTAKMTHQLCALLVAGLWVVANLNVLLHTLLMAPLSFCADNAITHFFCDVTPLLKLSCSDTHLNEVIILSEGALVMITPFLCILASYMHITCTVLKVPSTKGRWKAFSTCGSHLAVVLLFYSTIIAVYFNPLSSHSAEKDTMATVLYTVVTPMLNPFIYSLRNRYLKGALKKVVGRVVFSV
In short, it runs like this: as §1

A further experiment has as its target T3, OR1G1 (Homo sapiens) (UniProt P47890).
T3 sequence (whole entry): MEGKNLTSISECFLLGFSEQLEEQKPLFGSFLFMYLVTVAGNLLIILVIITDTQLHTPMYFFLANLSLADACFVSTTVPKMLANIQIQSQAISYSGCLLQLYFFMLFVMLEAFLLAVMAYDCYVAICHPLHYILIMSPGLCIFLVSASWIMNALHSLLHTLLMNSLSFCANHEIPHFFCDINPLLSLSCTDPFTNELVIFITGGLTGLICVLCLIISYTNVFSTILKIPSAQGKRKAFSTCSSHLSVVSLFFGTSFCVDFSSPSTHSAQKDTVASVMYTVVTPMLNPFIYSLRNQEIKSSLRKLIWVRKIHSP
In outline: as §1

In a further experiment the target is T4, OR1I1 (Homo sapiens) (UniProt O60431).
T4 sequence (whole entry): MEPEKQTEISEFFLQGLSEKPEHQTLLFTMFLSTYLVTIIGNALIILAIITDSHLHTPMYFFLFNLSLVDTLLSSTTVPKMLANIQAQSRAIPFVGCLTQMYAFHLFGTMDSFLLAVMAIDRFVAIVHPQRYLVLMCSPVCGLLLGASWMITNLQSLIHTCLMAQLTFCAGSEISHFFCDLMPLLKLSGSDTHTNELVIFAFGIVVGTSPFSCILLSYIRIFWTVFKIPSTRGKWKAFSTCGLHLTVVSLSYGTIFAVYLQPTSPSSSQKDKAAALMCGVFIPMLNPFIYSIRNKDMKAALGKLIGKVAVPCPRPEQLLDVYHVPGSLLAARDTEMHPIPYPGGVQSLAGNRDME
In outline: as §1

In a further experiment the target is T5, OR1J1 (Homo sapiens) (UniProt Q8NGS3).
T5 sequence (whole entry): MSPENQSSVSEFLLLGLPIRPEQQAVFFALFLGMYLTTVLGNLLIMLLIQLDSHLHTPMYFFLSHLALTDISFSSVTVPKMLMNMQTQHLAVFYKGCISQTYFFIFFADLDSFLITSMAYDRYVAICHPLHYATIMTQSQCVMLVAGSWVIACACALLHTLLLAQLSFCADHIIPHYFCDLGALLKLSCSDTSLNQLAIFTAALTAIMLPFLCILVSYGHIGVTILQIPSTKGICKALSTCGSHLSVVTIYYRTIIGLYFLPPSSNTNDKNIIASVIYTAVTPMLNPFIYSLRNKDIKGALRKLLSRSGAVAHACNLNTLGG
In short, it runs like this: as §1

The next experiment addresses T6, OR1J2 (Homo sapiens) (UniProt Q8NGS2).
T6 sequence (whole entry): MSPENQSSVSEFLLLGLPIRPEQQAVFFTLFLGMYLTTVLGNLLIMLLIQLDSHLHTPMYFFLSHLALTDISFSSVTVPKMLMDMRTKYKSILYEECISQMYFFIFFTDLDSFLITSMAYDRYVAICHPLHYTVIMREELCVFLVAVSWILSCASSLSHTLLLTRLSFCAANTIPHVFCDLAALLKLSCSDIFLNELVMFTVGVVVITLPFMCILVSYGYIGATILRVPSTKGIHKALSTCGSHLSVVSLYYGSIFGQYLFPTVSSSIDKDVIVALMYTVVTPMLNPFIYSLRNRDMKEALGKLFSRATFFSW
In short, it runs like this:
as §1

Another experiment addresses T7, OR1J4 (Homo sapiens) (UniProt Q8NGS1).
T7 sequence (whole entry): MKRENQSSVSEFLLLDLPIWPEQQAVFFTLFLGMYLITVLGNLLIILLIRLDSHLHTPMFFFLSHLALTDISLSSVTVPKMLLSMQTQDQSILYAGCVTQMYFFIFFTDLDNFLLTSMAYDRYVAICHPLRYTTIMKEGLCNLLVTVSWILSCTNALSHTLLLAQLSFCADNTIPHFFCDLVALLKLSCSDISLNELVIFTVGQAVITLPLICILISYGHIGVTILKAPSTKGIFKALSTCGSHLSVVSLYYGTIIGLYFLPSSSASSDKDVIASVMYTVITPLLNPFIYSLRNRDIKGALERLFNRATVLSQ
In outline: as §1

For a further experiment, the target named is T8, OR1K1 (Homo sapiens) (UniProt Q8NGR3).
T8 sequence (whole entry): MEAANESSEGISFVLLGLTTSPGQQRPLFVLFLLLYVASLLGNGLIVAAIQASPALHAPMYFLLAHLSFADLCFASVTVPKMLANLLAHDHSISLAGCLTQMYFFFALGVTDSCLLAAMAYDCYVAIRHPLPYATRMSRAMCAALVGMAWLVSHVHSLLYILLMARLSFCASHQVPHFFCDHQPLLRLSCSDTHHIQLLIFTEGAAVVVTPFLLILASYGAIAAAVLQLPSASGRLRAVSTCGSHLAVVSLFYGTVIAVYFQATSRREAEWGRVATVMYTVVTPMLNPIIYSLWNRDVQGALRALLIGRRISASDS
In short, it runs like this: as §1

The subject of the next experiment is T9, OR1L1.
T9 sequence (whole entry): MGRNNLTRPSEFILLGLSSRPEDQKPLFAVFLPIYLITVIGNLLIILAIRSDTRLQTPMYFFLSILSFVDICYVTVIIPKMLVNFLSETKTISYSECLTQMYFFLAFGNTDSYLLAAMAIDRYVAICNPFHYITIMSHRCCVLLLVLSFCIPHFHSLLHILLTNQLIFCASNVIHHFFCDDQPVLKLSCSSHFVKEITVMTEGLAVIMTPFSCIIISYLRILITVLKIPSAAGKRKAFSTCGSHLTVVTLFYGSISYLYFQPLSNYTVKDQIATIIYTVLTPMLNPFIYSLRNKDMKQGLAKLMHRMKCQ
In short, it runs like this: as §1

The target in a further experiment is T10, OR1L3 (Homo sapiens) (UniProt Q8NH93).
T10 sequence (whole entry): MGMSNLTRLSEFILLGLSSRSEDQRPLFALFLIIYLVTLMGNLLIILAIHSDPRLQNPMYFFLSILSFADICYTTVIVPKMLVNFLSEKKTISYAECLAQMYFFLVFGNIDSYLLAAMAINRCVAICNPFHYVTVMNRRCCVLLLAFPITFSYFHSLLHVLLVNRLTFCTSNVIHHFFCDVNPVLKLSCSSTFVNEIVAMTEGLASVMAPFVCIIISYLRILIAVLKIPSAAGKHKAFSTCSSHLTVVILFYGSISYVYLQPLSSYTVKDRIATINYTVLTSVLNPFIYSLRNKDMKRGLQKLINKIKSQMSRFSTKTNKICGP
In short, it runs like this: as §1

The target in the next experiment is T11, OR1L4 (Homo sapiens) (UniProt Q8NGR5).
T11 sequence (whole entry): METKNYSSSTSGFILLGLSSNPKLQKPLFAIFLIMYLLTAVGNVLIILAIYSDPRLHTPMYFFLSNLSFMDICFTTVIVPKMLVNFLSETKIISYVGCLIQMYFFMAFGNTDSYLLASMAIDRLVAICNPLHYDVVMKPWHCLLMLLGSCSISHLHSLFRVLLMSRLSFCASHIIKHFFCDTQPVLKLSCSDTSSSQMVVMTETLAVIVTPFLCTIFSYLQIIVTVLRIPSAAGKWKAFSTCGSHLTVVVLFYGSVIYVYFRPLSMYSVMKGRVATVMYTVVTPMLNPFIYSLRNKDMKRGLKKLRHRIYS
In short, it runs like this:
as §1

The next experiment concerns T12, OR1L4.
T12 sequence (whole entry): T11 sequence (whole entry) with G234R
In short, it runs like this: as §1

The test system of the next experiment is T13, OR1L6.
T13 sequence (whole entry): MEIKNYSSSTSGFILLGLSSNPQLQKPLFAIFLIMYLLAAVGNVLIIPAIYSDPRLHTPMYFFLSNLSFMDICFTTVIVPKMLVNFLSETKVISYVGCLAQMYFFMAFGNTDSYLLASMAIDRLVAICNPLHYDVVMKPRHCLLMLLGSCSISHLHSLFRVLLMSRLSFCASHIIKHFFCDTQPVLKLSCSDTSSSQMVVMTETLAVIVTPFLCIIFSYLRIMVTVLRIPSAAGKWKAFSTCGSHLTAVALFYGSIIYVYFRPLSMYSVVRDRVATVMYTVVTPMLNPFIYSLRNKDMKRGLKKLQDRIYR
In short, it runs like this:
as §1

A further experiment concerns the target T14, OR1L8 (Homo sapiens) (UniProt Q8NGR8).
T14 sequence (whole entry): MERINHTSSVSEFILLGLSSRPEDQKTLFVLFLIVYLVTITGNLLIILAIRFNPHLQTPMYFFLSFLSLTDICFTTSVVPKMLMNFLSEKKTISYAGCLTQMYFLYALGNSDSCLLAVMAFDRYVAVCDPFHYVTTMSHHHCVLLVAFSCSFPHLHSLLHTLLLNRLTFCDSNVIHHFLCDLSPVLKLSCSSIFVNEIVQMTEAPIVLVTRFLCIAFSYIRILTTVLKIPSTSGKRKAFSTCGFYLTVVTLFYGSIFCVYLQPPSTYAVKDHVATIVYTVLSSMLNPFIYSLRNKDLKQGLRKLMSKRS
In outline:
as §1

For another experiment, the system named is T15, OR1L8 T27P R211P.
T15 sequence (whole entry): T14 sequence (whole entry) with T27P, R211P
In outline: as §1

The target of a further experiment is T16, OR1M1 (Homo sapiens) (UniProt Q8NGA1).
T16 sequence (whole entry): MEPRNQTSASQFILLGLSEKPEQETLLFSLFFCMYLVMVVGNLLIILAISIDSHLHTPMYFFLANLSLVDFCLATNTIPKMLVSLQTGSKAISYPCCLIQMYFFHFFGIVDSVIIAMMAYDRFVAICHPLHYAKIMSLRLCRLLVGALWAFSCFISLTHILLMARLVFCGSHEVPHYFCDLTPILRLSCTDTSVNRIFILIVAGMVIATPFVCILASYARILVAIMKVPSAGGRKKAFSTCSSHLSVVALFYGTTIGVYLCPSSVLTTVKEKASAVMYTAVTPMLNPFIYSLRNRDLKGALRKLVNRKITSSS
In short, it runs like this: as §1

The next experiment concerns the target T17, OR1N1 (Homo sapiens) (UniProt Q8NGS0).
T17 sequence (whole entry): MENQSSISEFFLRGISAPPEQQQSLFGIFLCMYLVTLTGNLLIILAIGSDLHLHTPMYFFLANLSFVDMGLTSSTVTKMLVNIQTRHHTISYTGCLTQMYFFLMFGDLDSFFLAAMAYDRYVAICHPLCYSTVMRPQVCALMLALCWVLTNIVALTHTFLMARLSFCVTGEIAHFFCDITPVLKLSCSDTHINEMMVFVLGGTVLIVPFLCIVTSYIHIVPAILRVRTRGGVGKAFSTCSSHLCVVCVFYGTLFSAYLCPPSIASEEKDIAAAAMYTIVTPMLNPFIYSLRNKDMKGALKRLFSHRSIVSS
In short, it runs like this:
as §1

Another experiment has as its system T18, OR1N2 W37R.
T18 sequence (whole entry): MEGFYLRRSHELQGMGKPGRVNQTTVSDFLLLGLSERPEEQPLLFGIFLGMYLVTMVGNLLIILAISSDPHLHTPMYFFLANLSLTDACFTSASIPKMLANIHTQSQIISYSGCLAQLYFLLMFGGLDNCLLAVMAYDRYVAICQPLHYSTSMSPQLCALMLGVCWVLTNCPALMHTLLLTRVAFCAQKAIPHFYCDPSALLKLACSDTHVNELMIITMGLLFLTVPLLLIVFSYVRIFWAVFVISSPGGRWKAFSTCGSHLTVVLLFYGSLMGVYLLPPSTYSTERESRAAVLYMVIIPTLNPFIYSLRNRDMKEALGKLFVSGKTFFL
In short, it runs like this: as §1

Turning to `CC1=C(O)C(=O)C(C)O1` (centres undefined), the “odorant receptor agonist call” value with OR1F12P (Homo sapiens), in the experiment on OR1F1, with OR1G1 (Homo sapiens), in the experiment with OR1I1 (Homo sapiens), with OR1J1 (Homo sapiens) and with OR1J2 (Homo sapiens) was “inactive” throughout. Besides, the “odorant receptor agonist call” value in the experiment with OR1J4 (Homo sapiens), in the experiment with OR1K1 (Homo sapiens), in the experiment with OR1L1, in the experiment with OR1L3 (Homo sapiens), with OR1L4 (Homo sapiens) and with OR1L4 was “inactive” each time. In addition, the “odorant receptor agonist call” value in the experiment with OR1L6, in the experiment with OR1L8 (Homo sapiens), in the experiment with OR1L8 T27P R211P, in the experiment with OR1M1 (Homo sapiens), with OR1N1 (Homo sapiens) and with OR1N2 W37R was “inactive” throughout.
As to `CCCCCCC(C)O` (centres undefined), the “odorant receptor agonist call” value with OR1G1 (Homo sapiens) is “active”.
